Experimental data pooled from the literature.
Target: Focal adhesion kinase 1 (PTK2, Homo sapiens, UniProt Q05397)

| Compound | effect on | action | technique | concentration | measurement | result |
| --- | --- | --- | --- | --- | --- | --- |
| Cc1ccc(NC(=O)c2ccnc(C(F)(F)F)c2)cc1-c1cc(OCCO)nc(N2CCOCC2)c1 | cell-free assay | – | – | 1 µM | remaining signal | 100% |
| C#Cc1cc(-c2cc(Nc3nc(N[C@@H](C)c4ccc(F)cn4)ncc3Cl)n[nH]2)ccc1C=O | enzyme activity | inhibitor | – | 0.2 µM | inhibition | 31.2% |
| C#Cc1cnc(Nc2ccnc(CO)c2)nc1Nc1ccccc1S(C)(=O)=NC#N (stereo not shown) | cell-free assay | – | – | 1 µM | remaining signal | 40% |
| CCCCC(=O)Nc1ccc(-c2ccc3ncn(CCC)c(=O)c3c2)cn1 | binding | – | competition with immobilised ligand | 0.5 µM | remaining binding | 87% |
| CO[C@@H]1[C@H](N(C)C(=O)c2ccccc2)C[C@H]2O[C@]1(C)n1c3ccccc3c3c4c(c5c6ccccc6n2c5c31)C(=O)NC4 | enzyme activity | inhibitor | – | 1 µM | inhibition | 2% |
| N#Cc1ccc(NC(=O)Nc2ccccc2)cc1 | cell-free assay | – | competition with immobilised ligand | 25 µM | remaining binding | 100% |
| C=CC(=O)N1CCC[C@@H](n2nc(-c3ccc(Oc4ccccc4)cc3)c3c(N)ncnc32)C1 | enzyme activity | inhibitor | – | 1 µM | inhibition | 5% |
| C[C@H]1CC[C@H](n2c3cnccc3c3cnc(Nc4ccc5c(n4)CCN(C(=O)CO)C5)nc32)CC1 | cell-free assay | inhibitor | – | 1 µM | remaining signal | 69% |
| Cc1cc(O)c(-c2ccc([C@@H](C)CN(C)C)cc2)c2c1[nH]c(=O)c1sccc12 | enzyme activity | inhibitor | – | 0.1 µM | inhibition | 8.92% |
| COc1ccc2oc(-c3ccc4nc(N)oc4c3)c/c(=N\c3ccccc3NC(=O)CCN)c2c1 | binding | – | – | 1 µM | remaining binding | 84% |
